# Columns and labels:
# Plasmodium falciparum = assay: In vitro antimalarial activity for chloroquine-resistant Plasmodium falciparum FCR3 relative to artemisinin; format: functional
# Mus musculus [1] = assay: In vivo study of Plasmodium berghei in mice (Mus musculus) was determined by number of dead mice (Mus musculus) after 18 days post infection at the dose of 32 mg/kg/day; format: ADME, organism-based; conditions: 432 h
# How it was run: (§1)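 Mice infected with Plasmodium berghei were dosed in mg/kg/day, from 0 for untreated controls up to 256. Deaths were logged by the day postinfection on which they occurred. Surviving mice were counted 60 days after infection. Treated groups held 5 or 7 mice.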
# Mus musculus [2] = assay: In vivo study of control in mice was determined by no. of dead mice after 7 days post infection at the dose of 0 mg/kg/day; format: ADME, organism-based; conditions: 168 h; how it was run: as §1
# Mus musculus [3] = assay: In vivo study of Plasmodium berghei in mice (Mus musculus) was determined by number of dead mice (Mus musculus) after 17 days post infection at the dose of 128 mg/kg/day; format: ADME, organism-based; conditions: 408 h; how it was run: as §1
# Mus musculus [4] = assay: In vivo study of Plasmodium berghei in mice (Mus musculus) was determined by number of dead mice (Mus musculus) after 19 days post infection at the dose of 32 mg/kg/day; format: ADME, organism-based; conditions: 456 h; how it was run: as §1
# Mus musculus [5] = assay: In vivo study of Plasmodium berghei in mice (Mus musculus) was determined by number of dead mice (Mus musculus) after 14 days post infection at the dose of 8 mg/kg/day; format: ADME, organism-based; conditions: 336 h; how it was run: as §1
# Mus musculus [6] = assay: In vivo study of Plasmodium berghei in mice (Mus musculus) was determined by number of dead mice (Mus musculus) after 12 days post infection at the dose of 32 mg/kg/day; format: ADME, organism-based; conditions: 288 h; how it was run: as §1
# Mus musculus [7] = assay: In vivo study of Plasmodium berghei in mice (Mus musculus) was determined by number of dead mice (Mus musculus) after 16 days post infection at the dose of 8 mg/kg/day; format: ADME, organism-based; conditions: 384 h; how it was run: as §1
# Mus musculus [8] = assay: In vivo study of control in mice was determined by no. of dead mice after 9 days post infection at the dose of 0 mg/kg/day; format: ADME, organism-based; conditions: 216 h; how it was run: as §1
# Mus musculus [9] = assay: Number of mice alive 60 days after infection at the dose of 32 mg/kg/day among the 7 mice tested; format: functional; how it was run: as §1
# Mus musculus [10] = assay: In vivo study of Plasmodium berghei in mice (Mus musculus) was determined by number of dead mice (Mus musculus) after 20 days post infection at the dose of 32 mg/kg/day; format: ADME, organism-based; conditions: 480 h; how it was run: as §1
# Mus musculus [11] = assay: In vivo study of Plasmodium berghei in mice (Mus musculus) was determined by number of dead mice (Mus musculus) after 13 days post infection at the dose of 8 mg/kg/day; format: ADME, organism-based; conditions: 312 h; how it was run: as §1
# Mus musculus [12] = assay: In vivo study of Plasmodium berghei in mice (Mus musculus) was determined by number of dead mice (Mus musculus) after 27 days post infection at the dose of 32 mg/kg/day; format: ADME, organism-based; conditions: 648 h; how it was run: as §1
# Mus musculus [13] = assay: Number of mice alive 60 days after infection at the dose of 8 mg/kg/day among the 7 mice tested; format: functional; how it was run: as §1
# Mus musculus [14] = assay: In vivo study of control in mice was determined by no. of dead mice after 10 days post infection at the dose of 0 mg/kg/day; format: ADME, organism-based; conditions: 240 h; how it was run: as §1
# Mus musculus [15] = assay: Number of mice alive 60 days after infection at the dose of 0 mg/kg/day among the 7 mice tested; format: functional; how it was run: as §1
# Mus musculus [16] = assay: Number of mice alive 60 days after infection at the dose of 128 mg/kg/day among the 7 mice tested; format: functional; how it was run: as §1
# Mus musculus [17] = assay: In vivo study of control in mice was determined by no. of dead mice after 8 days post infection at the dose of 0 mg/kg/day; format: ADME, organism-based; conditions: 192 h; how it was run: as §1
# Mus musculus [18] = assay: Number of mice alive 60 days after infection at the dose of 32 mg/kg/day among the 5 mice tested; format: functional; how it was run: as §1
# Mus musculus [19] = assay: Number of mice alive 60 days after infection at the dose of 128 mg/kg/day among the 5 mice tested; format: functional; how it was run: as §1
# Mus musculus [20] = assay: In vivo study of Plasmodium berghei in mice (Mus musculus) was determined by number of dead mice (Mus musculus) after 20 days post infection at the dose of 8 mg/kg/day; format: ADME, organism-based; conditions: 480 h; how it was run: as §1
# Mus musculus [21] = assay: Number of mice alive 60 days after infection at the dose of 8 mg/kg/day among the 5 mice tested; format: functional; how it was run: as §1
# Mus musculus [22] = assay: In vivo study of compound in mice was determined by no. of dead mice after 15 days post infection at the dose of 8 mg/kg/day; format: ADME, organism-based; conditions: 360 h; how it was run: as §1
# Mus musculus [23] = assay: In vivo study of compound in mice was determined by no. of dead mice after 26 days post infection at the dose of 8 mg/kg/day; format: ADME, organism-based; conditions: 624 h; how it was run: as §1
# Mus musculus [24] = assay: In vivo study of compound in mice was determined by no. of dead mice after 19 days post infection at the dose of 8 mg/kg/day; format: ADME, organism-based; conditions: 456 h; how it was run: as §1
# Mus musculus [25] = assay: In vivo study of compound in mice was determined by no. of dead mice after 16 days post infection at the dose of 8 mg/kg/day; format: ADME, organism-based; conditions: 384 h; how it was run: as §1
# Mus musculus [26] = assay: In vivo study of compound in mice was determined by no. of dead mice after 18 days post infection at the dose of 16 mg/kg/day; format: ADME, organism-based; conditions: 432 h; how it was run: as §1
# Mus musculus [27] = assay: Number of mice alive 60 days after infection at the dose of 16 mg/kg/day among the 7 mice tested; format: functional; how it was run: as §1
# Mus musculus [28] = assay: Number of mice alive 60 days after infection at the dose of 64 mg/kg/day among the 7 mice tested; format: functional; how it was run: as §1
# Mus musculus [29] = assay: In vivo study of compound in mice was determined by no. of dead mice after 16 days post infection at the dose of 4 mg/kg/day; format: ADME, organism-based; conditions: 384 h; how it was run: as §1
# Mus musculus [30] = assay: In vivo study of compound in mice was determined by no. of dead mice after 8 days post infection at the dose of 4 mg/kg/day; format: ADME, organism-based; conditions: 192 h; how it was run: as §1
# Mus musculus [31] = assay: In vivo study of compound in mice was determined by no. of dead mice after 18 days post infection at the dose of 4 mg/kg/day; format: ADME, organism-based; conditions: 432 h; how it was run: as §1
# Mus musculus [32] = assay: Number of mice alive 60 days after infection at the dose of 4 mg/kg/day among the 7 mice tested; format: functional; how it was run: as §1
# Mus musculus [33] = assay: In vivo study of compound in mice was determined by no. of dead mice after 9 days post infection at the dose of 4 mg/kg/day; format: ADME, organism-based; conditions: 216 h; how it was run: as §1
# Mus musculus [34] = assay: In vivo study of compound in mice was determined by no. of dead mice after 12 days post infection at the dose of 4 mg/kg/day; format: ADME, organism-based; conditions: 288 h; how it was run: as §1
# Mus musculus [35] = assay: In vivo study of compound in mice was determined by no. of dead mice after 11 days post infection at the dose of 4 mg/kg/day; format: ADME, organism-based; conditions: 264 h; how it was run: as §1
# Mus musculus [36] = assay: Number of mice alive 60 days after infection at the dose of 256 mg/kg/day among the 7 mice tested; format: functional; how it was run: as §1
structure (smiles),measurement,setting,value
C[C@@H]1CCC2[C@@H](C)C(=O)N(CC(C)(C)C)[C@@H]3O[C@@]4(C)CC[C@@H]1[C@@]23OO4 (some centres not stated),Relative activity,Plasmodium falciparum,9
CO[C@@]1(C)CC[C@@H]2C3C(CC[C@H]2C)[C@@H](C)C(=O)N[C@@H]3O1 (some centres not stated),Relative activity,Plasmodium falciparum,0.01
C[C@@H]1CCC2[C@@H](C)C(=O)N(Cc3ccccn3)[C@@H]3O[C@@]4(C)CC[C@@H]1[C@@]23OO4 (some centres not stated),Relative activity,Plasmodium falciparum,22
C=CCN1C(=O)[C@H](C)C2CC[C@@H](C)[C@@H]3CC[C@@]4(C)OO[C@@]23[C@H]1O4 (some centres not stated),Relative activity,Plasmodium falciparum,0.8
C[C@@H]1CC[C@H]2[C@@H](C)C(=O)O[C@@H]3O[C@@]4(C)CC[C@@H]1[C@]32OO4 [ARTEMISININ],No. of dead mice,Mus musculus [1],1
same,No. of dead mice,Mus musculus [2],3
same,No. of dead mice,Mus musculus [3],1
same,No. of dead mice,Mus musculus [4],1
same,No. of dead mice,Mus musculus [5],2
same,No. of dead mice,Mus musculus [6],1
same,No. of dead mice,Mus musculus [7],2
same,No. of dead mice,Mus musculus [8],1
same,No. of mice alive,Mus musculus [9],2
same,No. of dead mice,Mus musculus [10],1
same,No. of dead mice,Mus musculus [11],1
same,No. of dead mice,Mus musculus [12],1
same,No. of mice alive,Mus musculus [13],0
same,No. of dead mice,Mus musculus [14],1
same,No. of mice alive,Mus musculus [15],0
same,No. of mice alive,Mus musculus [16],6
same,No. of dead mice,Mus musculus [17],2
C[C@@H]1CCC2[C@@H](C)C(=O)N(C)[C@@H]3O[C@@]4(C)CC[C@@H]1[C@@]23OO4 (some centres not stated),Relative activity,Plasmodium falciparum,2.6
C[C@@H]1CCC2[C@@H](C)C(=O)N(CC=O)[C@@H]3O[C@@]4(C)CC[C@@H]1[C@@]23OO4 (some centres not stated),No. of mice alive,Mus musculus [18],5
same,No. of mice alive,Mus musculus [19],5
same,No. of dead mice,Mus musculus [20],1
same,No. of mice alive,Mus musculus [21],0
same,No. of dead mice,Mus musculus [22],1
same,No. of dead mice,Mus musculus [23],1
same,Relative activity,Plasmodium falciparum,26
same,No. of dead mice,Mus musculus [24],1
same,No. of dead mice,Mus musculus [25],1
C[C@@H]1CCC2[C@@H](C)C(=O)N(Cc3ccco3)[C@@H]3O[C@@]4(C)CC[C@@H]1[C@@]23OO4 (some centres not stated),Relative activity,Plasmodium falciparum,1
CO[C@@]1(C)CC[C@@H]2C3C(CC[C@H]2C)[C@@H](C)C(=O)N(Cc2ccccn2)[C@@H]3O1 (some centres not stated),Relative activity,Plasmodium falciparum,0.008
CO[C@@]1(C)CC[C@@H]2C3C(CC[C@H]2C)[C@@H](C)C(=O)N(CC(C)(C)C)[C@@H]3O1 (some centres not stated),Relative activity,Plasmodium falciparum,0.001
CCOC1O[C@@H]2O[C@@]3(C)CC[C@H]4[C@H](C)CCC([C@H]1C)[C@@]24OO3 (some centres not stated),No. of dead mice,Mus musculus [26],1
same,No. of mice alive,Mus musculus [27],6
same,No. of mice alive,Mus musculus [28],7
same,No. of dead mice,Mus musculus [29],1
same,No. of dead mice,Mus musculus [30],1
same,No. of dead mice,Mus musculus [31],2
same,No. of mice alive,Mus musculus [32],0
same,No. of dead mice,Mus musculus [33],1
same,No. of dead mice,Mus musculus [34],1
same,No. of dead mice,Mus musculus [35],1
same,No. of mice alive,Mus musculus [36],7
C[C@@H]1CCC2[C@@H](C)C(=O)N[C@@H]3O[C@@]4(C)CC[C@@H]1[C@@]23OO4 (some centres not stated),Relative activity,Plasmodium falciparum,1
C[C@@H]1CCC2[C@@H](C)C(=O)N(Cc3cccs3)[C@@H]3O[C@@]4(C)CC[C@@H]1[C@@]23OO4 (some centres not stated),Relative activity,Plasmodium falciparum,1.1

# Source: ChEMBL document CHEMBL1128220, “Syntheses and antimalarial activities of N-substituted 11-azaartemisinins” (J Med Chem, 1995)
